Test results as given in ChEMBL document CHEMBL1122046, “Quaternary heterocyclylamino beta-lactams: a generic alternative to the classical acylamino side chain” (1982).
≈ marks a conversion by molar mass, not a printed value.

system: Streptococcus pyogenes; test: Minimum inhibitory concentration against aerobic organism Streptococcus pyogenes strain 3124; assay type: functional; details: Streptococcus pyogenes; read-out: MIC
How it was run: (§1)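 Agar-dilution MIC in µg/mL against aerobic bacterial strains on tryptocase soy agar, with inoculum applied as spots. Most series used 10^5 cfu per spot, and a later series used 10^4 cfu per spot. In some tables, footnoted strains were instead tested on Mueller-Hinton or nutrient agar. β-Lactamase-producing strains are flagged.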

Row | MIC [µg/mL] | SMILES
1 | 1 (≈ 2.23 µM) | CC(C)[n+]1ccc(N[C@@H]2C(=O)N3C(C(=O)[O-])=C(CSc4nnnn4C)CS[C@H]23)cc1
2 | 0.03 (≈ 0.0618 µM) | Cn1nnnc1SCC1=C(C(=O)[O-])N2C(=O)[C@@H](Nc3cc[n+](Cc4ccco4)cc3)[C@H]2SC1
3 | 32 (≈ 67 µM) | COC(=O)c1c[n+](C)ccc1N[C@@H]1C(=O)N2C(C(=O)[O-])=C(CSc3nnnn3C)CS[C@H]12

system: Morganella morganii; test: Minimum inhibitory concentration against aerobic organism Morganella morganii strain 2833; assay type: functional; details: Morganella morganii; read-out: MIC; how it was run: as §1

Row | MIC [µg/mL] | SMILES
4 | > 128 | CC(C)[n+]1ccc(N[C@@H]2C(=O)N3C(C(=O)[O-])=C(CSc4nnnn4C)CS[C@H]23)cc1
5 | > 128 | Cn1nnnc1SCC1=C(C(=O)[O-])N2C(=O)[C@@H](Nc3cc[n+](Cc4ccco4)cc3)[C@H]2SC1
6 | > 128 | COC(=O)c1c[n+](C)ccc1N[C@@H]1C(=O)N2C(C(=O)[O-])=C(CSc3nnnn3C)CS[C@H]12

system: Enterobacter cloacae; test: Minimum inhibitory concentration against aerobic organism Enterobacter cloacae strain 2646; assay type: functional; details: Enterobacter cloacae; read-out: MIC; how it was run: as §1

Row | MIC [µg/mL] | SMILES
7 | 32 (≈ 71.5 µM) | CC(C)[n+]1ccc(N[C@@H]2C(=O)N3C(C(=O)[O-])=C(CSc4nnnn4C)CS[C@H]23)cc1
8 | 8 (≈ 16.5 µM) | Cn1nnnc1SCC1=C(C(=O)[O-])N2C(=O)[C@@H](Nc3cc[n+](Cc4ccco4)cc3)[C@H]2SC1
9 | > 128 | COC(=O)c1c[n+](C)ccc1N[C@@H]1C(=O)N2C(C(=O)[O-])=C(CSc3nnnn3C)CS[C@H]12

system: Klebsiella pneumoniae; test: Minimum inhibitory concentration against aerobic organism Klebsiella pneumoniae strain 2882; assay type: functional; details: Klebsiella pneumoniae; read-out: MIC; how it was run: as §1

Row | MIC [µg/mL] | SMILES
10 | 16 (≈ 35.8 µM) | CC(C)[n+]1ccc(N[C@@H]2C(=O)N3C(C(=O)[O-])=C(CSc4nnnn4C)CS[C@H]23)cc1
11 | 0.06 (≈ 0.124 µM) | Cn1nnnc1SCC1=C(C(=O)[O-])N2C(=O)[C@@H](Nc3cc[n+](Cc4ccco4)cc3)[C@H]2SC1
12 | > 128 | COC(=O)c1c[n+](C)ccc1N[C@@H]1C(=O)N2C(C(=O)[O-])=C(CSc3nnnn3C)CS[C@H]12

system: Proteus mirabilis; test: Minimum inhibitory concentration against aerobic organism Proteus mirabilis strain 2830; assay type: functional; details: Proteus mirabilis; read-out: MIC; how it was run: as §1

Row | MIC [µg/mL] | SMILES
13 | 128 (≈ 286 µM) | CC(C)[n+]1ccc(N[C@@H]2C(=O)N3C(C(=O)[O-])=C(CSc4nnnn4C)CS[C@H]23)cc1
14 | 16 (≈ 33 µM) | Cn1nnnc1SCC1=C(C(=O)[O-])N2C(=O)[C@@H](Nc3cc[n+](Cc4ccco4)cc3)[C@H]2SC1
15 | > 128 | COC(=O)c1c[n+](C)ccc1N[C@@H]1C(=O)N2C(C(=O)[O-])=C(CSc3nnnn3C)CS[C@H]12

system: Proteus vulgaris; test: Minimum inhibitory concentration against aerobic organism Proteus vulgaris strain 2829; assay type: functional; details: Proteus vulgaris; read-out: MIC; how it was run: as §1

Row | MIC [µg/mL] | SMILES
16 | < 0.06 | CC(C)[n+]1ccc(N[C@@H]2C(=O)N3C(C(=O)[O-])=C(CSc4nnnn4C)CS[C@H]23)cc1
17 | < 0.25 | Cn1nnnc1SCC1=C(C(=O)[O-])N2C(=O)[C@@H](Nc3cc[n+](Cc4ccco4)cc3)[C@H]2SC1
18 | > 128 | COC(=O)c1c[n+](C)ccc1N[C@@H]1C(=O)N2C(C(=O)[O-])=C(CSc3nnnn3C)CS[C@H]12

system: Klebsiella aerogenes; test: Minimum inhibitory concentration against aerobic organism Enterobacter aerogenes strain 2906; assay type: functional; details: Klebsiella aerogenes; read-out: MIC; how it was run: as §1

Row | MIC [µg/mL] | SMILES
19 | 128 (≈ 286 µM) | CC(C)[n+]1ccc(N[C@@H]2C(=O)N3C(C(=O)[O-])=C(CSc4nnnn4C)CS[C@H]23)cc1
20 | 8 (≈ 16.5 µM) | Cn1nnnc1SCC1=C(C(=O)[O-])N2C(=O)[C@@H](Nc3cc[n+](Cc4ccco4)cc3)[C@H]2SC1
21 | > 128 | COC(=O)c1c[n+](C)ccc1N[C@@H]1C(=O)N2C(C(=O)[O-])=C(CSc3nnnn3C)CS[C@H]12

system: Pseudomonas aeruginosa; test: Minimum inhibitory concentration against aerobic organism Pseudomonas aeruginosa strain 2835; assay type: functional; details: not given; how it was run: as §1

Row | MIC [µg/mL] | SMILES
22 | > 128 | CC(C)[n+]1ccc(N[C@@H]2C(=O)N3C(C(=O)[O-])=C(CSc4nnnn4C)CS[C@H]23)cc1
23 | 128 (≈ 264 µM) | Cn1nnnc1SCC1=C(C(=O)[O-])N2C(=O)[C@@H](Nc3cc[n+](Cc4ccco4)cc3)[C@H]2SC1
24 | > 128 | COC(=O)c1c[n+](C)ccc1N[C@@H]1C(=O)N2C(C(=O)[O-])=C(CSc3nnnn3C)CS[C@H]12

system: Shigella; test: Minimum inhibitory concentration against aerobic organism Shigella species strain 2880; assay type: functional; details: Shigella; read-out: MIC; how it was run: as §1

Row | MIC [µg/mL] | SMILES
25 | 0.5 (≈ 1.12 µM) | CC(C)[n+]1ccc(N[C@@H]2C(=O)N3C(C(=O)[O-])=C(CSc4nnnn4C)CS[C@H]23)cc1
26 | 0.0075 (≈ 0.0154 µM) | Cn1nnnc1SCC1=C(C(=O)[O-])N2C(=O)[C@@H](Nc3cc[n+](Cc4ccco4)cc3)[C@H]2SC1
27 | > 128 | COC(=O)c1c[n+](C)ccc1N[C@@H]1C(=O)N2C(C(=O)[O-])=C(CSc3nnnn3C)CS[C@H]12

system: not listed separately; test: Minimum inhibitory concentration against aerobic organism Salmonella schottmuelleri strain 2837; assay type: functional; details: Salmonella; read-out: MIC; how it was run: as §1

Row | MIC [µg/mL] | SMILES
28 | 0.125 (≈ 0.279 µM) | CC(C)[n+]1ccc(N[C@@H]2C(=O)N3C(C(=O)[O-])=C(CSc4nnnn4C)CS[C@H]23)cc1
29 | 0.0075 (≈ 0.0154 µM) | Cn1nnnc1SCC1=C(C(=O)[O-])N2C(=O)[C@@H](Nc3cc[n+](Cc4ccco4)cc3)[C@H]2SC1
30 | 128 (≈ 268 µM) | COC(=O)c1c[n+](C)ccc1N[C@@H]1C(=O)N2C(C(=O)[O-])=C(CSc3nnnn3C)CS[C@H]12

system: Escherichia coli; test: MIC against aerobic organism Escherichia coli strain 2891; assay type: functional; details: Escherichia coli; read-out: MIC; how it was run: as §1

Row | MIC [µg/mL] | SMILES
31 | 0.5 (≈ 1.12 µM) | CC(C)[n+]1ccc(N[C@@H]2C(=O)N3C(C(=O)[O-])=C(CSc4nnnn4C)CS[C@H]23)cc1
32 | 0.06 (≈ 0.124 µM) | Cn1nnnc1SCC1=C(C(=O)[O-])N2C(=O)[C@@H](Nc3cc[n+](Cc4ccco4)cc3)[C@H]2SC1
33 | > 128 | COC(=O)c1c[n+](C)ccc1N[C@@H]1C(=O)N2C(C(=O)[O-])=C(CSc3nnnn3C)CS[C@H]12

system: Enterococcus faecalis; test: Minimum inhibitory concentration against aerobic organism Streptococcus faecalis strain 2864; assay type: functional; details: not given; how it was run: as §1

Row | MIC [µg/mL] | SMILES
34 | 128 (≈ 286 µM) | CC(C)[n+]1ccc(N[C@@H]2C(=O)N3C(C(=O)[O-])=C(CSc4nnnn4C)CS[C@H]23)cc1
35 | 128 (≈ 264 µM) | Cn1nnnc1SCC1=C(C(=O)[O-])N2C(=O)[C@@H](Nc3cc[n+](Cc4ccco4)cc3)[C@H]2SC1
36 | > 128 | COC(=O)c1c[n+](C)ccc1N[C@@H]1C(=O)N2C(C(=O)[O-])=C(CSc3nnnn3C)CS[C@H]12

system: Serratia marcescens; test: Minimum inhibitory concentration against aerobic organism Serratia marcescens strain 2852; assay type: functional; details: Serratia marcescens; read-out: MIC; how it was run: as §1

Row | MIC [µg/mL] | SMILES
37 | > 128 | CC(C)[n+]1ccc(N[C@@H]2C(=O)N3C(C(=O)[O-])=C(CSc4nnnn4C)CS[C@H]23)cc1
38 | 128 (≈ 264 µM) | Cn1nnnc1SCC1=C(C(=O)[O-])N2C(=O)[C@@H](Nc3cc[n+](Cc4ccco4)cc3)[C@H]2SC1
39 | > 128 | COC(=O)c1c[n+](C)ccc1N[C@@H]1C(=O)N2C(C(=O)[O-])=C(CSc3nnnn3C)CS[C@H]12

system: Staphylococcus aureus; test: Minimum inhibitory concentration against aerobic organism Staphylococcus aureus strain 2868; assay type: functional; details: Staphylococcus aureus; read-out: MIC; how it was run: as §1

Row | MIC [µg/mL] | SMILES
40 | 32 (≈ 71.5 µM) | CC(C)[n+]1ccc(N[C@@H]2C(=O)N3C(C(=O)[O-])=C(CSc4nnnn4C)CS[C@H]23)cc1
41 | 2 (≈ 4.12 µM) | Cn1nnnc1SCC1=C(C(=O)[O-])N2C(=O)[C@@H](Nc3cc[n+](Cc4ccco4)cc3)[C@H]2SC1
42 | > 128 | COC(=O)c1c[n+](C)ccc1N[C@@H]1C(=O)N2C(C(=O)[O-])=C(CSc3nnnn3C)CS[C@H]12
